By Kd is commonly meant a measure of binding affinity in units of concentration.

The text below walks through data of paper PMC2195906 (The Journal of Experimental Medicine, 2001).

Entries after “also recorded” stand apart in the source; their conditions may differ. Ends that are not written are not given here. * marks the point of attachment. Biotin = O=C1N[C@H]2[C@H](CS[C@H]2CCCCC(=O)*)N1

Assay [1] relates to ANT. To be noted: ref 8 26 28 40; cited from earlier work.
Assay [2] has as its system ANT. As to the kind of experiment: Affinity purification of ANT by biotinylated Vpr52-96 and immunoblot. Format: binding, mouse. To be noted: Fig. 7 C.
Assay [3] has as its system purified mitochondria (ΔΨm). As to the kind of experiment: ΔΨm dissipation in purified mitochondria, effect of inhibitors. The assay is classed as biochemical, mouse. To be noted: for protection against Vpr-induced inner MMP (in words): purified mitochondria, Fig. 6 B–E.
Assay [4] is described as follows: Binding of FITC–Vpr52-96 to purified mitochondria. Set-up: species or system mouse. To be noted: for effect on binding of Vpr52-96 to purified mitochondria: 10 min preincubation with inhibitors, Fig. 7 B.
Assay [5] concerns COS cells. Kind of assay: ΔΨm dissipation in microinjected COS cells. Format: cell-based. An outline of the steps:
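COS cells grown in DMEM Glutamax with Hepes, antibiotics and 10% FCS on a premarked coverslip area (>200 cells per experiment). Cells were injected into the cytoplasm (200 hPa, 0.5 s) with PBS pH 7.2, recombinant human Bcl-2 (residues 1–218; 10 μM in the injection solution) or 2 μM König's polyanion.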

Assay [6] deals with biotin–Vpr52-96 (synthetic peptide, COOH-terminal moiety of HIV-1 viral protein R) (HIV-1) (UniProt P69726). As to the kind of experiment: SPR. (In SPR one partner is held on a chip, and binding of the other changes the refractive index at the surface.)
Assay [7] addresses T1, ANT (Rattus norvegicus, UniProt Q05962).
T1 sequence (Q05962 1-298): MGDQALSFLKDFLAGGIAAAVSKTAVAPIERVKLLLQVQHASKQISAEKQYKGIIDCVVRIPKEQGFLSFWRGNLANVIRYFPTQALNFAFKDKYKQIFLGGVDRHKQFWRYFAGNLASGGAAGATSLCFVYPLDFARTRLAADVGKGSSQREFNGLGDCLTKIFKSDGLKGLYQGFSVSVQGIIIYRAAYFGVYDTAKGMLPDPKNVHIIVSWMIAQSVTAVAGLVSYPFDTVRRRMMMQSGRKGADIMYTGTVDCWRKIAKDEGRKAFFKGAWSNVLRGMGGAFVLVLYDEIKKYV
As to the kind of experiment: Planar lipid bilayers, single channel level, Vpr52-96 plus ANT. The assay is classed as biochemical. The note with it: +75 mV. An outline of the steps: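 Rat heart mitochondrial ANT, purified via subtilisin treatment, Triton X-100 solubilization, hydroxyapatite and SP column (0–1 M NaCl). Proteins held 30 min RT with 1 mM CaCl2, 40 μM atractyloside or control electrolyte, mixed with dried lipid (60 μg protein/mg lipid), detergent removed by beads. Tip-dip bilayers, symmetric 100 mM KCl, 2 mM MgCl2, 10 mM Hepes pH 7.4.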

Assay [8] deals with VDAC. The note with it: sucrose or cytochrome c, in vitro; ref 9 44; cited from earlier work.
For assay [9], the system named is purified mitochondria, inner membrane. Kind of assay: Respirometry: NADH-dependent oxygen consumption. The note with it: Bcl-2 0.8 μM pretreated 10 min; other agents added; Fig. 5 A, 6 B. The assay is classed as biochemical, mouse. Put shortly: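 Oxygen uptake was recorded by Clark electrode at 37°C (mannitol/KCl/MgCl2/BSA/KH2PO4 medium, pH 7.4) after 2 mM NADH and 1 μM peptide, with rotenone added to test sensitivity; rates are in nmol O2/min/mg protein. For inhibitor tests, mitochondria were pretreated 10 min with 0.8 μM Bcl-2 or 10 μM BA before succinate plus CCCP or NADH. In the kinetics, 15 μM cytochrome c oxidation was followed in parallel, with 100% set by 2.5 mM laurylmaltoside.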

The target of assay [10] is T1, ANT. As to the kind of experiment: Plasmon resonance. Format: binding. To be noted: for sensorgram: increase of binding as a function of time: plasmon resonance, association and dissociation phase, Fig. 1 A; for binding affinity for ANT (in words): surface plasmon resonance, purified detergent-solubilized ANT.
For assay [11], the system named is recombinant VDAC. Kind of assay: Plasmon resonance: binding to recombinant VDAC. To be noted: control experiments, VDAC concentrations up to 10 μM.
Assay [12] concerns ANT proteoliposomes. As to the kind of experiment: Binding of FITC-labeled Vpr52-96 to ANT proteoliposomes. Set-up: species or system rat. The note with it: FITC–Vpr52-96 (2 μM in Fig. 2 B); BA 50 μM; Bcl-2 800 nM preincubated (Fig. 8 B). Put shortly:
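ANT was purified from rat heart mitochondria (Triton X-100 extraction, hydroxyapatite, then cation-exchange with a 0–1 M NaCl gradient) and reconstituted at 0.1 mg/ml into phosphatidylcholine/cardiolipin liposomes, then dialysed overnight at 4°C. Proteoliposomes were exposed 30 min to FITC-peptide in 125 mM sucrose/10 mM Hepes pH 7.4, ultracentrifuged (290,000 g, 45 min, 10°C) and read by flow cytometry. Inhibitors were preincubated and washed out; mean ± SD, n = 3.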

Assay [13] relates to purified mitochondria (respiratory control). Kind of assay: Respiratory control. The assay is classed as biochemical, mouse. The note with it: 1 μM Vpr-derived peptides, 10 min. An outline of the steps: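 Clark-electrode oxygraphy at 37°C in 0.3 M mannitol, 10 mM KCl, 5 mM MgCl2, 1 mg/ml BSA, 10 mM KH2PO4, pH 7.4. Purified mitochondria were pretreated 10 min with 1 μM peptide; succinate oxidation was followed with sequential ADP, oligomycin and CCCP additions. Mean of three determinations.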

The test system of assay [14] is ANT proteoliposomes. As to the kind of experiment: Pore-opening assay: 4-MUP release from ANT proteoliposomes. To be noted: peptides 1 μM, 60 min, Atr 200 μM = 100%, Fig. 2 C. The assay is classed as biochemical, rat. An outline of the steps: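 ANT purified from rat heart mitochondria, reconstituted into PC/cardiolipin liposomes, sonicated on ice with 1 mM 4-MUP/10 mM KCl, gel-filtered. Diluted in 10 mM Hepes, 125 mM saccharose pH 7.4, peptide 1 h RT; inhibitors added 30 min earlier. Alkaline phosphatase (0.5 mM MgCl2) 15 min 37°C, stopped at pH 10. 4-MU fluorescence 360/450 nm. Release = % of atractyloside response after untreated background subtraction; n = 3, SD.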

Assay [15] deals with isolated mitochondria. Kind of assay: Ultrastructure: swelling of isolated mitochondria. The assay is classed as biochemical, mouse. The note with it: Fig. 6 C.
Assay [16] deals with Vpr52-96–ANT interaction. Format: binding, rat. The note with it: native purified ANT; Fig. 8 A; X ± SD, n = 3.

As to `C=C1[C@@H]2CC[C@H]3[C@]4(C)C[C@H](O[C@@H]5O[C@H](CO)[C@@H](OS(=O)(=O)O)[C@H](OS(=O)(=O)O)[C@H]5OC(=O)CC(C)C)C[C@@H](C(=O)O)[C@H]4CC[C@]3(C2)[C@H]1O` [Atr, atractyloside, reference compound], the “effect on ANT pore formation” value in assay [1] was “cause ANT (which normally is a strictly specific ADP/ATP antiporter) to form a nonspecific pore”.
On to König's polyanion [PA10], for which the “effect on Vpr52-96-mediated purification of ANT, intact mitochondria” value in assay [2] (5 μM biotinylated Vpr52-96, 30 min RT, lysed after incubation) is listed as “fully abolished”. In addition, in assay [2] (mitochondria lysed before incubation with 5 μM biotinylated Vpr52-96), the “effect on Vpr52-96-mediated purification of ANT, Triton-solubilized mitochondria” value is “did not affect”. In [3], the “protection against Vpr-induced inner MMP (in words)” value (from here on “protection”) is given as “also inhibited the manifestations of inner MMP”. Further, the “effect on binding of Vpr52-96 to purified mitochondria” value (shortened to “effect on binding”) in [4] is given as “completely abolished; also recorded: completely blocks the binding of Vpr52-96 to intact mitochondria”. The “effect on Vpr action on intact cells (in words)” value in assay [5] (2 μM PA10 microinjected, 1 μM Vpr52-96, 3 h) is reported as “also inhibited the effect of Vpr52-96 on intact cells”.
The compound “adenine nucleotide translocator (ANT) purified from rat heart mitochondria (from UniProt Q05962 1-298) (natural protein)” gave a Kd in assay [6] of 9.7 nM.
On to Bax: proapoptotic Bcl-2 family protein, for which the “effect on ANT pore formation” value in assay [1] is on record as “cause ANT (which normally is a strictly specific ADP/ATP antiporter) to form a nonspecific pore”. In assay [7] (Vpr52-96 plus ANT plus Bax 0.4:1:0.3 nM, mean value), the “conductance of Vpr52-96–ANT channels in presence of Bax” value came out at 245 ± 2 pS. The “effect on permeabilization of VDAC-containing liposomes” value in assay [8] is on record as “enhanced by Bax”.
Consider `Nc1ncnc2c1ncn2[C@@H]1O[C@H](COP(=O)(O)OP(=O)(O)O)[C@@H](O)[C@H]1O` [ADP, reference compound], for which the “effect on Vpr-induced NADH-dependent oxygen consumption” value in assay [9] was “strongly inhibited the Vpr-dependent, NADH-stimulated oxygen consumption”.
Take “FITC-labeled Vpr52-96: FITC-labeled Vpr52-96 (DTWAGVEAIIRILQQLLFIHFRIGCRHSRIGVTRQRRARNGASRS; also: FITC label, position not given here)”: the “binding of FITC-labeled Vpr52-96 to intact mitochondria” value in assay [4] (0.5 μM FITC–Vpr52-96, Fig. 7 A) is “rapidly bound to intact mitochondria and then provoked ΔΨm loss”.
Take “Vpr52-96[R73A,80A] (Biotin-DTWAGVEAIIRILQQLLFIHFAIGCRHSAIGVTRQRRARNGASRS)”: in assay [10], the “sensorgram: increase of binding as a function of time” value is given as “Only the sensorgram of the interaction with Vpr52-96 exhibits an increase of binding”. The “specific binding to VDAC” value in assay [11] is “without any difference between Vpr52-96 and Vpr52-96[R73A, 80A] and without detectable saturation”.
Take `CO[C@H](C/C=C\C=C\CC/C=C/C[C@H](C)/C=C/C(=C\C(=O)O)CC(=O)O)/C(C)=C\C=C(/C)C(=O)O` [BA, bongkrekic acid]: the “protection” value in [3] is “also inhibited the manifestations of inner MMP”. In [4], the “effect on binding” value is recorded as “partially reduced; also recorded: reduces the binding of Vpr to mitochondria to some extent”. Besides, in assay [12], the “effect on Vpr binding to ANT proteoliposomes” value was “inhibited”.
As for Vpr1-51: NH2-terminal moiety of Vpr, the “effect on RC (in words)” value in [13] is “but not Vpr1-51”. Besides, the “permeabilization of ANT proteoliposomes” value in [14] was “but not the NH2-terminal moiety of Vpr [Vpr1-51]”.
Take “Bcl-2: recombinant human Bcl-2 (amino acids 1–218)”: the “effect on formation of Vpr52-96–induced channels in ANT-containing lipid bilayers” value in assay [7] (Vpr52-96 plus ANT plus Bcl-2 0.4:1:1 nM, Fig. 8 C) is “suppresses channel formation by the ANT–Vpr complex; also recorded: abolished the formation of Vpr52-96–induced channels”. The “inhibition of Vpr-induced matrix swelling” value in assay [15] (Bcl-2 preincubation) is reported as roughly 50%. The “effect on Vpr52-96-induced matrix swelling (in words)” value in assay [15] is listed as “strongly reduced the Vpr52-96–induced matrix swelling”. In [3] (Bcl-2 preincubation (0.8 μM), Fig. 6 D, E), the “inhibition of Vpr-induced ΔΨm loss in purified mitochondria” value is listed as roughly 70%. Also, the “protection” value in [3] was “protect mitochondria against Vpr-induced MMP”. The “effect on binding” value in assay [4] is “failed to impair the binding of Vpr52-96 to purified mitochondria; also recorded: not affected”. The “effect on Vpr-induced NADH-dependent oxygen consumption” value in assay [9] is recorded as “inhibited the Vpr-mediated inner MMP to NADH”. Further, the “effect of Bcl-2 proteins on Vpr52-96 binding to soluble ANT” value in [16] is recorded as “reduces the ANT–Vpr interaction; also recorded: reduced Vpr52-96 binding to soluble; also recorded: inhibits binding of Vpr52-96 to ANT”. The “effect on permeabilization of VDAC-containing liposomes” value in assay [8] is “inhibited by Bcl-2”. Also, the “inhibition of Vpr-induced ΔΨm loss in intact cells” value in assay [5] (10 μM recombinant human Bcl-2 microinjected, 1 μM Vpr52-96, 3 h) is listed as no less than 95%. In addition, the “cells with ΔΨm reduction, inhibitor-injected” value in assay [5] (Bcl-2-injected (10 μM), 1 μM Vpr52-96, 3 h) is listed as “Less than 5%”. Moreover, the “effect on Vpr binding to ANT proteoliposomes” value in assay [12] is given as “reduced”.
With “Vpr: Vpr added extracellularly to intact cells; Fig. 6 A legend gives 1 μM Vpr52-96”, the “vehicle-microinjected cells with complete ΔΨm dissipation” value in assay [5] (1 μM Vpr52-96 (Fig. 6 A), 3 h, n = 3) is 61 ± 8%.
On to “biotin–Vpr52-96: NH2-terminally biotinylated Vpr52-96 (Biotin-DTWAGVEAIIRILQQLLFIHFRIGCRHSRIGVTRQRRARNGASRS)”, for which the “binding affinity for ANT (in words)” value in assay [10] is “affinity in the nanomolar range”.
In the case of `C=C(C)[C@H]1Cc2c(ccc3c2O[C@@H]2COc4cc(OC)c(OC)cc4[C@@H]2C3=O)O1` [rotenone, reference compound], the “effect on Vpr-induced NADH-dependent oxygen consumption” value in [9] is “fully sensitive to rotenone”.
In the case of “biotin–Vpr52-96[R73,80A]: mutated biotin–Vpr52-96[R73,80A], immobilized on biosensor chip (Biotin-DTWAGVEAIIRILQQLLFIHFAIGCRHSAIGVTRQRRARNGASRS)”, the “binding affinity for ANT (in words)” value in assay [10] was “to a far lesser extent”.
As to cyclosporin A [CsA], in assay [3], the “protection” value was “also inhibited the manifestations of inner MMP”. For the same compound, in [4], the “effect on binding” value is given as “not affected”.
For “HWWRAESDEARRCYNDPKCCDFVTNR [irrelevant control (Co.), reference compound]”, in assay [10], the “sensorgram: increase of binding as a function of time” value is “Only the sensorgram of the interaction with Vpr52-96 exhibits an increase of binding”.
